Test results taken from PMC11342405 (Bioorganic & medicinal chemistry, 2024).
pIC50: −log10 of the molar value. “Also recorded” adds a separate entry of the source. Each block holds one compound with its values, some of them ahead of it.

Legend:
HEK-293 cells = assay: Anti-proliferative MTT assay, non-cancerous HEK-293 cells; type: cell-based; conditions: Homo sapiens, HEK293, 72 h, read-out: HEK-293 IC50
In short: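 HEK-293 cells grown in DMEM with 10% FBS and 1% penicillin/streptomycin, seeded at 2.5 x 10^4 cells/well and allowed 24 h before dosing. Compound (DMSO stock) given at increasing concentrations for 72 h at 37 °C, 5% CO2. MTT (5.4 mg/mL dye solution) was added for 3 h, formazan dissolved in DMSO, and absorbance read at 570 nm. Replicates 6-8; IC50 derived from concentration-response data.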

gankyrin [1] = biological target: T1, gankyrin (Homo sapiens, UniProt O75832); assay: Circular dichroism of gankyrin; type: binding; conditions: 10 μM gankyrin, 1-100 μM compound, 25 °C
T1 sequence (O75832 1-226): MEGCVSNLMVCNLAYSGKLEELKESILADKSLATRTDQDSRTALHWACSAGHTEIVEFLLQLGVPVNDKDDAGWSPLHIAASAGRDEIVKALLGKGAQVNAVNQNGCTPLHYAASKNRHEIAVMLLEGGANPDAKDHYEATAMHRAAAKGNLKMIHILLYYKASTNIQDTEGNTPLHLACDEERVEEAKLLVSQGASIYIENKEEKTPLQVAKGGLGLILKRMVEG
In short: (§1)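 Recombinant His-tagged protein was expressed in E. coli LOBSTR BL21(DE3) (0.5 mM IPTG, 37 °C, 16 h) and Ni-affinity purified. The tag was removed with TEV, followed by a second HisTrap pass and gel filtration if needed. 10 μM protein in 25 mM Tris, 50 mM NaCl, pH 7.4, alone or with 1, 10 or 100 μM compound. Spectra 195–260 nm in a 1 mm quartz cuvette, six accumulations, 25 °C; α-helical content monitored; triplicate samples.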

ANKRA2 = biological target: T2, ANKRA2 (Homo sapiens, UniProt Q9H9E1); assay: Circular dichroism of ANKRA2; type: binding; conditions: 10 μM ANKRA2, 1-100 μM compound, 25 °C
T2 sequence (Q9H9E1 152-313 limits assumed): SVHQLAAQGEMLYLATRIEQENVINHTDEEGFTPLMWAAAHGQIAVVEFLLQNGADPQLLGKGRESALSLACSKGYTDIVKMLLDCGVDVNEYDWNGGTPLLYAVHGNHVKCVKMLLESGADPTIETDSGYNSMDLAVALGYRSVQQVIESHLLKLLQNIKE
In short: as §1

HuH6 cells = assay: Cell cycle analysis by flow cytometry in HuH6 cells; type: cell-based; conditions: 3.3 μM, 72 h, vs DMSO
In short: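 HuH6 cells in 10 cm dishes were exposed to test compound or vehicle (0.25% DMSO final) for 72 h. Cells were harvested in cold PBS, normalized, fixed in 70% ethanol at −20 °C overnight, then stained with PI/RNase for 30 min at 37 °C. DNA content was measured by flow cytometry. Mean ± SD, n = 3; one-way ANOVA, P < 0.05 significant.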

[2] = system: Rb, p53 and gankyrin levels in HuH6 cells; assay: Western blot analysis of TSP levels in HuH6 cells; type: cell-based; conditions: 48 h
In short: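 HuH6 cells in 10 cm dishes were exposed to varying compound concentrations (0.25% DMSO final) or DMSO only for 48 h. Cells were harvested in cold PBS and lysed in RIPA with protease/phosphatase inhibitors, 60 min on ice. 15 μg protein was resolved under reducing conditions, transferred to PVDF and probed for p53, Rb and gankyrin, with cyclophilin as reference; HRP secondaries, ECL detection. Run in duplicate.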

gankyrin [3] = biological target: T1, gankyrin; assay: Cellular thermal shift assay; type: cell-based; conditions: HuH6 cells treated at anti-proliferative IC50 for 5 h, 50-65 °C
In short: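 HuH6 cells were exposed to test compound (0.25% DMSO final) or DMSO alone for 5 h, harvested, split into six aliquots and heated at 50, 53, 56, 59, 62 or 65 °C. Lysis was in RIPA with protease/phosphatase inhibitors, 60 min on ice. 15 μg protein was run on reducing SDS-PAGE, transferred to PVDF and probed for gankyrin, with β-actin as reference; HRP secondary and ECL detection.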

SMILES: COC(=O)c1ccc(C(=O)NCCCNC(=O)c2ccc(C(=O)OC)cc2)cc1 [Compound 10d, Dimethyl 4,4'-((propane-1,3-diylbis(azanediyl))bis(carbonyl))dibenzoate]
pIC50 (HEK-293 cells): < 4.30
effect on gankyrin secondary structure / 3D fold (CD spectra) (gankyrin [1]): reduction in secondary structure content; also recorded: significant loss of gankyrin structural integrity
effect on ANKRA2 secondary structure / 3D fold (CD spectra) (ANKRA2): no changes in secondary structure content; also recorded: no significant global structure change

gankyrin thermal stability (CETSA) (gankyrin [3]): bind and thermally stabilize gankyrin
SMILES: COC(=O)c1ccc(NC(=O)CCC(=O)Nc2ccc(C(=O)OC)cc2)cc1 [Compound 13d, Dimethyl 4,4'-(succinylbis(azanediyl))dibenzoate]
pIC50 (HEK-293 cells): < 4.30
number of cells in the G0-G1 phase (HuH6 cells): significant increase
number of cells in the S phase (HuH6 cells): significant decrease
Rb and p53 levels (western blot) [2]: increase in both Rb and p53 levels
gankyrin levels (western blot) [2]: relatively constant
effect on gankyrin secondary structure / 3D fold (CD spectra) (gankyrin [1]): decline in secondary structure content; also recorded: significant loss of gankyrin structural integrity
effect on ANKRA2 secondary structure / 3D fold (CD spectra) (ANKRA2): no alterations in secondary structure content; also recorded: no significant global structure change
